Data as given in ChEMBL document CHEMBL2396579, “Synthesis and in vitro photocytotoxicity of coumarin derivatives for one- and two-photon excited photodynamic therapy” (J Med Chem, 2013).
Values after ≈ are worked out from the molar mass of the structure shown. Active and inactive are the calls of the source. No cut-off for these calls is given here.

What was measured:
[1] = tested on: HepG2; experiment: Cellular uptake in human HepG2 cells at 20 uM after 4 hrs by fluorescence spectrophotometry; type: ADME, cell-based; conditions: hepg2, 4 h
In short: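 HepG2 cells were incubated with 20 μM photosensitizer for different times and intracellular concentration was measured at each time point. Mean ± SD, three replicates.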

[2] = tested on: HepG2; experiment: Dark cytotoxicity against human HepG2 cells after 24 hrs by CCK-8 assay; type: cell-based; conditions: HepG2, 24 h
In short: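 HepG2 cells exposed to a range of photosensitizer concentrations (tested up to 50 μM) for 24 h without light before the viability test. IC50 is the concentration giving 50% growth inhibition.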

[3] = Solubility of the compound in PBS buffer at pH 7.4; type: physicochemical
[4] = tested on: HepG2; experiment: Photocytotoxicity against human HepG2 cells assessed as cell viability at 20 uM incubated for 4 hrs prior to 630 mW laser irradiation for 10 mins followed by 24 hrs incubation in dark by CCK-8 assay; type: functional; conditions: for viability at 20 µM: HepG2, light or radiation study, read-out: Activity
In short: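 HepG2 cells were incubated with 20 μM photosensitizer for 4 h and split into two equal series. One series received 800 nm femtosecond laser light (1.64 W cm−2, 1 kHz, 130 fs) for 10 min; the other stayed dark as control. Both were held 24 h in the dark before viability was read. Photosensitizer-free cells were also irradiated. Mean ± SD, three replicates.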

[5] = Drug uptake in human HepG2 cell mitochondria at 10 uM after 4 hrs by confocal laser scanning microscopy; type: ADME; conditions: hepg2, 4 h
[6] = Octanol-water partition coefficient, log P of the compound; type: physicochemical
[7] = tested on: HepG2; experiment: Photocytotoxicity against human HepG2 cells assessed as growth inhibition incubated for 4 hrs in dark prior to 20 mW cm'-2 laser irradiation for 20 mins followed by 24 hrs incubation in dark by CCK8 assay; type: functional, cell-based; conditions: HepG2, light or radiation study
In short: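 HepG2 cells were loaded with photosensitizer for 4 h and then irradiated with a 532 nm laser for 20 min at 20 mW cm−2. They were kept in the dark for 24 h before the viability test. IC50 is the concentration giving 50% growth inhibition.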

[8] = tested on: HepG2; experiment: Intracellular ROS generation in human HepG2 cells at 20 uM after 4 hrs by DCFH-DA-based fluorescence analysis; type: functional, cell-based
In short: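 Intracellular ROS in HepG2 cells was detected with the probe 2,7-dichlorodihydrofluorescein diacetate (DCFH-DA), which ROS convert to fluorescent 2,7-dichlorofluorescein.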

In the case of `CCN(CC)c1ccc(/C=C/C(=O)c2cc3ccc(OCCOCCOCCOC)cc3oc2=O)cc1`, the Drug uptake [1] is reported as “Active”, the IC50 [2] is reported as greater than 50 µM and the solubility [3] is reported as 1.1 µg/mL (≈ 2.16 µM). For the same compound, the viability at 20 µM [4] was 70%, the Drug uptake [5] was “Active” and the logP [6] was 3. For the same compound, the IC50 [7] was 8.1 µM and the Activity [8] was “Active”.
With `COCCOCCOCCOCCN(CCOCCOCCOCCOC)c1ccc(/C=C/C(=O)c2cc3ccc(OCCOCCOCCOC)cc3oc2=O)cc1` the Drug uptake [1] was “Active”, the IC50 [2] was greater than 50 µM and the solubility [3] was greater than 10000 µg/mL. For the same compound, the Activity [4] was “inactive”, the Drug uptake [5] was “Not Active” and the logP [6] was 0.3. For the same compound, the IC50 [7] was greater than 50 µM and the Activity [8] was “Active”.
With `CCN(CC)c1ccc2cc(C(=O)/C=C/c3ccc(N(CCOCCOCCOCCOC)CCOCCOCCOCCOC)cc3)c(=O)oc2c1` the Drug uptake [1] was “Active”, the IC50 [2] was greater than 50 µM and the solubility [3] was 750 µg/mL (≈ 1010 µM). For the same compound, the viability at 20 µM [4] was 30%, the Drug uptake [5] was “Active” and the logP [6] was 2.2. For the same compound, the IC50 [7] was 4.6 µM and the Activity [8] was “Active”.
With `CCN(CC)c1ccc2cc(C(=O)/C=C/c3ccc(N(C)CCOCCOCCOCCOC)cc3)c(=O)oc2c1` the Drug uptake [1] was “Active”, the IC50 [2] was greater than 50 µM and the solubility [3] was 26 µg/mL (≈ 45.9 µM). For the same compound, the viability at 20 µM [4] was 20%, the Drug uptake [5] was “Active” and the logP [6] was 3.4. For the same compound, the IC50 [7] was 3.9 µM and the Activity [8] was “Active”.
With `COCCOCCOCCOCCN(C)c1ccc(/C=C/C(=O)c2cc3ccc(OCCOCCOCCOC)cc3oc2=O)cc1` the Drug uptake [1] was “Active”, the IC50 [2] was greater than 50 µM and the solubility [3] was 700 µg/mL (≈ 1060 µM). For the same compound, the Activity [4] was “inactive”, the Drug uptake [5] was “Not Active” and the logP [6] was 1.4. For the same compound, the IC50 [7] was greater than 50 µM and the Activity [8] was “Active”.
